Results as given in ChEMBL document CHEMBL1649405, “Structure-activity relationships study of 6-chloro-4-(2-chlorophenyl)-3-(2-hydroxyethyl) quinolin-2(1H)-one derivatives as novel non-nucleoside anti-hepatitis B virus agents” (Eur J Med Chem, 2011).

Key:
Hepatitis B virus [1] = assay: Antiviral activity against Hepatitis B virus infected in human HepG2(2.2.15) cells assessed as inhibition of viral surface antigen secretion after 6 days by ELISA; assay type: functional, organism-based; conditions: HepG2 2.2.15, 144 h
Method in brief: (§1)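 HepG 2.2.15 cells in DMEM with 10% FBS, 37 °C, 5% CO2. Treated for 6 days with refeeding every other day. Culture medium centrifuged at 6000 g to clear debris. HBeAg or HBsAg measured by quantitative ELISA on a microplate reader. IC50 = concentration giving 50% inhibition of secretion. Mean of two independent experiments.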

Hepatitis B virus [2] = assay: Antiviral activity against Hepatitis B virus infected in human HepG2(2.2.15) cells assessed as inhibition of viral e antigen secretion after 6 days by ELISA; assay type: functional, organism-based; conditions: HepG2 2.2.15, 144 h; method in brief: as §1
[3] = Cytotoxicity against human HepG2(2.2.15) cells; assay type: cell-based
Method in brief: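 HepG 2.2.15 cells in DMEM with 10% FBS, 37 °C, 5% CO2. CC50 = concentration killing 50% of cells. Mean of two independent experiments.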

[4] = Selectivity index, ratio of CC50 for human HepG2(2.2.15) cells to IC50 for Hepatitis B virus infected in human HepG2(2.2.15) cells assessed as inhibition of viral surface antigen secretion; assay type: functional
Method in brief: (§2)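 Ratio of CC50 in HepG 2.2.15 cells to the IC50 for HBeAg or HBsAg secretion. Both values come from ELISA and cytotoxicity runs on the same cell line. Each input is the mean of two independent experiments.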

[5] = Selectivity index, ratio of CC50 for human HepG2(2.2.15) cells to IC50 for Hepatitis B virus infected in human HepG2(2.2.15) cells assessed as inhibition of viral e antigen secretion; assay type: functional; method in brief: as §2
Hepatitis B virus [6] = assay: Antiviral activity against Hepatitis B virus infected in human HepG2(2.2.15) cells assessed as inhibition of viral DNA replication after 6 days by PCR analysis; assay type: functional, organism-based
Method in brief: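 HepG 2.2.15 cells in DMEM with 10% FBS, 5 mM L-glutamine, penicillin/streptomycin, 37 °C, 5% CO2; seeded 5 × 10^5 per well, medium changed every 2 days. Compound added after 6 days, refed every other day for 6 more days. HBV DNA by real-time PCR against a cloned HBV plasmid standard series. IC50 = 50% inhibition. Mean of two independent experiments.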

| SMILES | IC50 (Hepatitis B virus [1]) | IC50 (Hepatitis B virus [2]) | IC50 (Hepatitis B virus [6]; Hepatitis B virus, HepG2 2.2.15, 144 h, read-out: IC50) | IC50 (Hepatitis B virus [6]; hepg2 2.2.15) | CC50 [3] | Selectivity Index [4] | Selectivity Index [5] |
| --- | --- | --- | --- | --- | --- | --- | --- |
| O=C(COc1ccccc1)OCCc1c(-c2ccccc2Cl)c2cc(Cl)ccc2[nH]c1=O | 56 µM | > 81 µM |  |  | 81 µM | 1.5 | <1 |
| O=C(/C=C/c1ccc2c(c1)OCO2)OCCc1c(-c2ccccc2Cl)c2cc(Cl)ccc2[nH]c1=O | 150 µM | 220 µM | 160 µM |  |  | >8.1 | >5.4 |
| O=C(CN1C(=O)c2ccccc2C1=O)OCCc1c(-c2ccccc2Cl)c2cc(Cl)ccc2[nH]c1=O | 170 µM | > 960 µM |  |  | 960 µM | 5.7 | <1 |
| Nc1ccn([C@@H]2CS[C@H](CO)O2)c(=O)n1 [LAMIVUDINE] | 27000 µM | 30000 µM |  |  |  | 1.1 | 1 |
| CCCCCCCC(=O)OCCc1c(-c2ccccc2Cl)c2cc(Cl)ccc2[nH]c1=O | 40 µM | > 78 µM |  |  | 78 µM | 1.9 | <1 |
| COc1ccc(/C=C/C(=O)OCCc2c(-c3ccccc3Cl)c3cc(Cl)ccc3[nH]c2=O)cc1OC | 21 µM | 57 µM |  | Not Active | > 1200 µM | >58 | >21 |
| CCCCC(=O)OCCc1c(-c2ccccc2Cl)c2cc(Cl)ccc2[nH]c1=O | 82 µM | > 200 µM |  |  | 200 µM | 2.4 | <1 |
| O=c1c(CCO)c(-c2ccccc2Cl)c2cc(Cl)ccc2n1Cc1ccccc1 | 12 µM | 12 µM |  |  | 26 µM | 2.2 | 2.2 |
| CC(=O)OCC(=O)OCCc1c(-c2ccccc2Cl)c2cc(Cl)ccc2[nH]c1=O | 57 µM | 71 µM |  |  | 100 µM | 1.8 | 1.4 |
| CC(=O)NCC(=O)OCCc1c(-c2ccccc2Cl)c2cc(Cl)ccc2[nH]c1=O | 74 µM | > 110 µM |  |  | 110 µM | 1.4 | <1 |
| CCCC(=O)OCCc1c(-c2ccccc2Cl)c2cc(Cl)ccc2[nH]c1=O | 35 µM | > 52 µM |  |  | 52 µM | 1.5 | <1 |
| O=C(/C=C/c1cccnc1)OCCc1c(-c2ccccc2Cl)c2cc(Cl)ccc2[nH]c1=O | 34 µM | 2200 µM |  |  | 39 µM | 1.1 | <1 |
| C/C=C(\C)C(=O)OCCc1c(-c2ccccc2Cl)c2cc(Cl)ccc2[nH]c1=O | 58 µM | 62 µM |  |  | 350 µM | 6.1 | 5.6 |
| O=C(OCCc1c(-c2ccccc2Cl)c2cc(Cl)ccc2[nH]c1=O)c1ccco1 | 51 µM | 58 µM |  |  | 98 µM | 1.9 | 1.6 |
| O=C(OCCc1c(-c2ccccc2Cl)c2cc(Cl)ccc2[nH]c1=O)C1CCCC1 | 46 µM | 46 µM |  |  | 46 µM | 1 | 1 |
| O=C(/C=C/c1ccccc1)OCCc1c(-c2ccccc2Cl)c2cc(Cl)ccc2[nH]c1=O | 30 µM | 56 µM |  |  | 230 µM | 7.6 | 4 |
| C/C=C/C(=O)OCCc1c(-c2ccccc2Cl)c2cc(Cl)ccc2[nH]c1=O | 25 µM | 22 µM |  |  | 30 µM | 1.2 | 1.3 |
| O=C(OCCc1c(-c2ccccc2Cl)c2cc(Cl)ccc2[nH]c1=O)c1ccc([N+](=O)[O-])cc1 | 1200 µM | 1600 µM |  |  | 1600 µM | 1.4 | 1 |
| O=C(CCOc1ccccc1)OCCc1c(-c2ccccc2Cl)c2cc(Cl)ccc2[nH]c1=O | 33 µM | 35 µM |  |  | 46 µM | 1.4 | 1.3 |
| O=C(O)CCC(=O)OCCc1c(-c2ccccc2Cl)c2cc(Cl)ccc2[nH]c1=O | 150 µM | > 110 µM |  |  | 110 µM | <1 | <1 |
| C/C=C/C=C/C(=O)OCCc1c(-c2ccccc2Cl)c2cc(Cl)ccc2[nH]c1=O | 23 µM | 26 µM |  |  | 440 µM | 19 | 17 |
| CC12CCC(C(=O)OCCc3c(-c4ccccc4Cl)c4cc(Cl)ccc4[nH]c3=O)(OC1=O)C2(C)C (centres undefined) | 1500 µM | > 1800 µM |  |  | > 1800 µM | >1.2 |  |
| O=C(OCCc1c(-c2ccccc2Cl)c2cc(Cl)ccc2[nH]c1=O)C1CCCCC1 | 27 µM | 34 µM |  |  | 38 µM | 1.4 | 1.1 |
| O=c1c(CCO)c(-c2ccccc2Cl)c2cc(Cl)ccc2n1Cc1c(F)cccc1F | 87 µM | > 2300 µM |  |  | > 2300 µM | >2.6 |  |
| CC(=O)N1CCC(C(=O)OCCc2c(-c3ccccc3Cl)c3cc(Cl)ccc3[nH]c2=O)CC1 | 51 µM | > 82 µM |  |  | 82 µM | 1.6 | <1 |
| CCOCC(=O)OCCc1c(-c2ccccc2Cl)c2cc(Cl)ccc2[nH]c1=O | 95 µM | > 130 µM |  |  | 130 µM | 1.4 | <1 |
| O=C(OCCc1c(-c2ccccc2Cl)c2cc(Cl)ccc2[nH]c1=O)c1cccs1 | > 1700 µM | > 1700 µM |  |  | > 1700 µM |  |  |
| O=C(CCC1CCCCC1)OCCc1c(-c2ccccc2Cl)c2cc(Cl)ccc2[nH]c1=O | 85 µM | 110 µM |  |  | 160 µM | 1.9 | 1.5 |

Continued, in another order:

| IC50 (Hepatitis B virus [1]) | IC50 (Hepatitis B virus [2]) | IC50 (Hepatitis B virus [6]; Hepatitis B virus, HepG2 2.2.15, 144 h, read-out: IC50) | IC50 (Hepatitis B virus [6]; hepg2 2.2.15) | SMILES | CC50 [3] | Selectivity Index [4] | Selectivity Index [5] |
| --- | --- | --- | --- | --- | --- | --- | --- |
| 37 µM | > 62 µM |  |  | CC(C)C(=O)OCCc1c(-c2ccccc2Cl)c2cc(Cl)ccc2[nH]c1=O | 62 µM | 1.7 | <1 |
| 74 µM | > 27 µM |  |  | CC(=O)OCCc1c(-c2ccccc2Cl)c2cc(Cl)ccc2[nH]c1=O | 27 µM | <1 | <1 |
| 460 µM | > 1000 µM |  |  | O=c1cc(-c2ccccc2Cl)c2cc(Cl)ccc2[nH]1 |  |  |  |
| 75 µM | > 100 µM |  |  | N#CCC(=O)OCCc1c(-c2ccccc2Cl)c2cc(Cl)ccc2[nH]c1=O | 100 µM | 1.3 | <1 |
| 22 µM | 34 µM |  |  | Cn1c(=O)c(CCO)c(-c2ccccc2Cl)c2cc(Cl)ccc21 | 34 µM | 1.6 | 1 |
| 59 µM | 62 µM |  |  | CCC(=O)OCCc1c(-c2ccccc2Cl)c2cc(Cl)ccc2[nH]c1=O | 95 µM | 1.6 | 1.5 |
| > 2400 µM | > 2400 µM |  |  | Clc1ccc2nc3c(c(-c4ccccc4Cl)c2c1)CCS3 | > 2400 µM |  |  |
| 76 µM | > 120 µM |  |  | O=CCc1c(-c2ccccc2Cl)c2cc(Cl)ccc2[nH]c1=O | 120 µM | 1.6 | <1 |
| 32 µM | > 74 µM |  |  | COCC(=O)OCCc1c(-c2ccccc2Cl)c2cc(Cl)ccc2[nH]c1=O | 74 µM | 1.4 | <1 |
| 32 µM | > 43 µM |  |  | O=C(OCCc1c(-c2ccccc2Cl)c2cc(Cl)ccc2[nH]c1=O)c1ccccc1 | 43 µM | 1.42 | <1 |
| > 280 µM | > 280 µM |  |  | Clc1ccc2nc3c(c(-c4ccccc4Cl)c2c1)CCO3 | > 280 µM |  |  |
| 10 µM | 12 µM |  |  | C=CCn1c(=O)c(CCO)c(-c2ccccc2Cl)c2cc(Cl)ccc21 | 23 µM | 2.3 | 1.9 |
| 350 µM | > 950 µM |  |  | O=C(O)Cc1c(-c2ccccc2Cl)c2cc(Cl)ccc2[nH]c1=O | 950 µM | 2.8 | <1 |
| 86 µM | 360 µM |  |  | O=c1[nH]c2ccc(Cl)cc2c(-c2ccccc2Cl)c1CCO | 380 µM | 4.4 | 1 |
| 55 µM | 55 µM |  |  | O=C(OCCc1c(-c2ccccc2Cl)c2cc(Cl)ccc2[nH]c1=O)c1cccnc1 | 170 µM | 3 | 3 |
